From PubChem
Kir21 block = blocks the mouse Kir2.1 inward-rectifier potassium channel | AID 1672 | P35561 | 310,000 compounds, 0.85% hits | B-score at 10 µM | HEK293-Kir2.1, FluxOR thallium flux fluorescence; stronger effect = lower value;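 active means fluorescence ratio B-score at or below minus 3 SD of library scores, with starting-brightness B-score within 2 SD, cut at about -4.2 in these data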;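 further: channel flux triggered by added potassium and thallium sulfate stimulus; B-score of peak minus minimum fluorescence over baseline after thallium stimulus; more negative B-score means stronger Kir2.1 block with less thallium influx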
KCNK3 inh = human KCNK3 channel inhibition, primary screen | O14649 | CHO-KCNK3 thallium flux, FluxOR fluorescence; stronger effect = lower value | B-score at 10 µM | 340,000 compounds, 0.84% hits | AID 602410;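 active means B-score under library mean minus 4 SD, starting fluorescence ratio at most library mean plus 5 SD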;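 further: more negative B-score means stronger inhibition of thallium flux through KCNK3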
KCNQ1 pot = potentiators or activators of human KCNQ1 potassium channel; 310,000 compounds, 0.35% hits; P51787; B-score at 10 µM; CHO-K1 KCNQ1, thallium flux FluxOR fluorescence; stronger effect = higher value; AID 2648;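 active means fluorescence ratio B-score, a plate-corrected score, at least three library SD, with initial intensity B-score within 5 SD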
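Material: CHO-K1 cells stably expressing KCNQ1. Medium: assay buffer for compound exposure, DMSO matched across wells. Reagent: K+/Tl+ depolarizing stimulus. Compound dosing: single-concentration screen. Times: 37 °C overnight plating, 90-min dark dye load, 20-min compound pretreatment. Technique: FluxOR Tl+ flux fluorescence.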
KCNQ1 block = human KCNQ1 channel inhibition | P51787 | CHO-K1 KCNQ1, FluxOR thallium flux fluorescence; stronger effect = higher value | B-score at 10 µM | 310,000 compounds, 1.3% hits;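 active means compounds whose thallium flux B-score, printed positive for inhibition, exceeds three library SD while starting fluorescence stays within three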;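 further: channel opened by potassium depolarization with thallium stimulus after 20 min compound exposure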
KCNK9 inh = inhibitors of human KCNK9 two-pore domain potassium channel; Q9NPC2; HEK293 KCNK9, FluxOR thallium flux fluorescence; stronger effect = lower value; B-score at 10 µM; 310,000 compounds, 1.2% hits;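 active means ratio B-score over 3 SD below the library mean, with starting fluorescence within 5 SD of its mean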;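 further: negative B-score means less thallium flux so channel inhibition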
Target sequence (Q9NPC2 whole entry, looked up, the tested form may be a part): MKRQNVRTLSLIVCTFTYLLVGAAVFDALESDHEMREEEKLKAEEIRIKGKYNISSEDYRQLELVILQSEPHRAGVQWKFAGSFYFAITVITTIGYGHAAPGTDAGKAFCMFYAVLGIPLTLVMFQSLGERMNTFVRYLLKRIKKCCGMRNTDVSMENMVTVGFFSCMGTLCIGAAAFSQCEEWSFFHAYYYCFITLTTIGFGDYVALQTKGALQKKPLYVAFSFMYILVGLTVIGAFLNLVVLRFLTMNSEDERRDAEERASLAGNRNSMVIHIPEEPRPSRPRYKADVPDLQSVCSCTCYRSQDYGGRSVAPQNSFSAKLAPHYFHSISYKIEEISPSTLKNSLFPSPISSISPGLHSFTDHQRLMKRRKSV
hERG rescue = compounds protecting human hERG from proarrhythmic drug block; AID 1511; Q12809; 310,000 compounds, 0.51% hits; CHO-hERG, FluxOR thallium flux, dofetilide IC70 present; activation (rescue from dofetilide block), less the hit threshold, % at 10 µM;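 active means activation above the mean of controls blocked by dofetilide plus 5 SD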;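 further: thallium influx through hERG after potassium depolarization seen as dye fluorescence rise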
The depositor's hits bear a star. Compounds with a hit are over-represented: about 3.7% of the library has one in this group of screens.

Screening Oc1c(N=NC(=S)Nc2ccccc2F)c2ccccc2n1Cc1ccc(Cl)cc1 returned Kir21 block 0.25, KCNK3 inh inactive, KCNQ1 pot 8*, KCNQ1 block inactive, KCNK9 inh inactive and hERG rescue 25*.
`Cc1nn(C)cc1C(C(=O)NC1CCCCC1)N(Cc1ccc(F)cc1)C(=O)c1cnccn1` (stereo unspecified) gave Kir21 block -0.06, KCNK3 inh inactive, KCNQ1 pot inactive, KCNQ1 block inactive, KCNK9 inh inactive and hERG rescue -2.
For C/C(=N\N(c1ccccc1)c1ccccc1)c1ccc(N)cc1 the results were Kir21 block -0.29, KCNK3 inh inactive, KCNQ1 pot inactive, KCNQ1 block inactive, KCNK9 inh inactive and hERG rescue -15.
COc1ccc(C2=NO[C@@H]3[C@@H]4C[C@@H]([C@H]5C(=O)N(c6ccc7c(c6)OCO7)C(=O)[C@@H]45)[C@H]23)cc1OC was read as Kir21 block 0.03, KCNK3 inh inactive, KCNQ1 pot inactive, KCNQ1 block inactive, KCNK9 inh inactive and hERG rescue -6.
Screening Brc1ccc2ncnc(NCc3ccccc3)c2c1 returned Kir21 block 0.65, KCNK3 inh inactive, KCNQ1 pot inactive, KCNQ1 block inactive, KCNK9 inh inactive and hERG rescue -10.
O=C(N/N=C/c1cn(-c2ccccc2)nc1-c1cccs1)c1ccc(Cl)cc1 was read as Kir21 block -2.3, KCNK3 inh inactive, KCNQ1 pot inactive, KCNQ1 block inactive, KCNK9 inh inactive and hERG rescue -15.
CC(=O)c1ccc(OCC(=O)OCC(=O)NCc2ccco2)cc1 was read as KCNK3 inh inactive.
Cc1ccc(Oc2ccc(OCC(=O)NC(CC(C)C)C(=O)O)cc2)cc1 (stereo unspecified) was read as Kir21 block -1.5, KCNK3 inh inactive, KCNQ1 pot inactive, KCNQ1 block inactive, KCNK9 inh inactive and hERG rescue 4.9*.
For CCCN(CC(=O)Nc1cc(Cl)ccc1Cl)C(=O)/C=C/c1cc(OC)ccc1OC the results were KCNK3 inh -8.7*.
Screening COC(=O)C1=C(C(=O)OC)[C@@H]2N(C)c3ccccc3[C@@]23C[C@@H](C(=O)OC)N(C(=O)c2ccc(Br)cc2)C3=N1 returned Kir21 block -2.4, KCNK3 inh inactive, KCNQ1 pot 30*, KCNQ1 block inactive, KCNK9 inh inactive and hERG rescue -8.
Screening Cc1ccc(C)c(S(=O)(=O)N2CCCC2CNC(=O)C(=O)NCc2ccccn2)c1 (stereo unspecified) returned Kir21 block 1.7, KCNK3 inh inactive, KCNQ1 pot inactive, KCNQ1 block inactive, KCNK9 inh inactive and hERG rescue -8.
CCn1ncc(Br)c1C(=O)Nc1ccccc1C(=O)OC was read as Kir21 block 0.21, KCNK3 inh inactive, KCNQ1 pot inactive, KCNQ1 block inactive, KCNK9 inh inactive and hERG rescue -24.
N#C/C(=N\Nc1cccc([N+](=O)[O-])c1)C(=O)c1ccc(Br)cc1 was read as Kir21 block -2.3, KCNK3 inh inactive, KCNQ1 pot inactive, KCNQ1 block 8*, KCNK9 inh inactive and hERG rescue -24.
`N#Cc1ccc(CSc2nnc(-c3ccccc3)n2Cc2ccco2)cc1` gave Kir21 block -1.7, KCNK3 inh inactive, KCNQ1 pot inactive, KCNQ1 block inactive, KCNK9 inh inactive and hERG rescue -6.
`CC(=O)C[C@@H](O)CC(=O)[C@@H]1OC(=O)[C@H](C)C/C=C\Cc2ccccc21` gave KCNK3 inh inactive.
Screening Cc1ccc(C)c(Cn2c(O)c(N=NC(=S)Nc3ccccc3F)c3ccccc32)c1 returned Kir21 block -0.06, KCNK3 inh inactive, KCNQ1 pot inactive, KCNQ1 block inactive, KCNK9 inh inactive and hERG rescue 4.7*.
`CSc1ncccc1C(=O)OCC(=O)NCCc1ccccc1` gave KCNK3 inh inactive.
O=C(NC1CCCC1)c1ccc(Br)o1 was read as Kir21 block -0.51, KCNK3 inh inactive, KCNQ1 pot inactive, KCNQ1 block inactive, KCNK9 inh inactive and hERG rescue 4.6*.
S=c1[nH]nc(CSc2nc3ccccc3s2)n1C1CCCCC1 was read as Kir21 block -2.6, KCNK3 inh inactive, KCNQ1 pot 22*, KCNQ1 block inactive, KCNK9 inh -7.5* and hERG rescue 4.
`Cc1ccccc1NC1=NC(=S)N(c2ccccc2)C12CCCCC2` gave Kir21 block 0.32, KCNK3 inh inactive, KCNQ1 pot 15*, KCNQ1 block inactive, KCNK9 inh inactive and hERG rescue 12*.
COCc1c(C(=O)Nc2cccc(S(=O)(=O)N3CCCCC3)c2)oc2ccccc12 was read as KCNK3 inh -9.3*.
For COc1ccc(CCC(C)NCC(C)c2ccccc2)cc1 (stereo unspecified) the results were Kir21 block -4.4*, KCNK3 inh inactive, KCNQ1 pot inactive, KCNQ1 block inactive, KCNK9 inh inactive and hERG rescue -2.
`O=C(Cn1c(CO)nc2ccccc21)NCCc1ccccc1` gave Kir21 block -1.6, KCNK3 inh inactive, KCNQ1 pot inactive, KCNQ1 block inactive, KCNK9 inh inactive and hERG rescue 7.3*.
Screening COc1ccc2c(/C=C/c3cc[n+](C)cc3)c[nH]c2c1 returned Kir21 block 0.02, KCNK3 inh inactive, KCNQ1 pot inactive, KCNQ1 block inactive, KCNK9 inh inactive and hERG rescue -14.
Screening O=C1CSCc2nc3ccccc3n21 returned KCNK3 inh inactive.
For N=C(N)SCc1cn(-c2ccccc2)nc1-c1ccc(Br)cc1 the results were Kir21 block -7*, KCNK3 inh -14*, KCNQ1 pot inactive, KCNQ1 block 11*, KCNK9 inh inactive and hERG rescue -27.
Screening Cc1ccccc1N1CCN(Cc2c[nH]c3ccccc23)CC1 returned Kir21 block -5.5*, KCNK3 inh inactive, KCNQ1 pot inactive, KCNQ1 block 6*, KCNK9 inh inactive and hERG rescue -15.
`O=C(c1cccnc1)N1CCN(c2ccc3ccccc3n2)CC1` gave Kir21 block 0.15, KCNK3 inh inactive, KCNQ1 pot inactive, KCNQ1 block inactive, KCNK9 inh inactive and hERG rescue -9.
